In ChEMBL document CHEMBL2380239, “Novel ROS-activated agents utilize a tethered amine to selectively target acute myeloid leukemia” (Bioorg Med Chem Lett, 2013) one finds IC50 and selectivity ratio data, which are given here for 15 compounds.

One data set deals with HeLa. The data set is described as follows: Cytotoxicity against human HeLa cells after 48 hrs by MTT assay. In kind it is functional, cell-based.
Data set [1] can be described thus: Cytotoxicity against human MA9.3 cells after 48 hrs by MTT assay. In kind it is functional, cell-based. The method in brief:
(§1)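 Non-transformed human CD34+ blood stem/progenitor cells from umbilical cord blood were run alongside MA9.3, an AML line made by introducing the MLL-AF9 oncogene into human CD34+ cells. IC50 was determined on each cell type. Therapeutic index is the ratio between the MA9.3 and CD34+ IC50 values.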
A general note: Formazan colour is commonly taken as a measure of viable cells.

Data set [2] can be described thus: Cytotoxicity against human CD34-positive blood stem/progenitor cells after 48 hrs by MTT assay. It counts as cell-based. The gist of the method: as §1
The nature of data set [3]: Therapeutic index, ratio of IC50 for human CD34-positive blood stem/progenitor cells to IC50 for human MA9.3 cells. The settings on record: CD34-positive blood stem/progenitor cells versus MA9.3 cells, read-out: Ratio IC50. The method in brief: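 Cytotoxicity was measured in parallel on non-cancerous human CD34+ blood stem/progenitor cells (UCB) and on the MA9.3 AML line, which was made by introducing the MLL-AF9 oncogene into human CD34+ cells. The index is IC50 in CD34+ cells divided by IC50 in MA9.3, reported as mean ± error.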

The structures appear in SMILES notation.

In the case of `CN(CCCBr)c1ccccc1`, the 50% inhibitory concentration (IC50) (usually the concentration needed to halve the response being measured) in the data set on HeLa is above 125 µM.

As for `Oc1ccc(OCCNc2ccccc2)cc1`, 30 µM corresponded to half-maximal inhibition with HeLa (IC50).

In the data set with HeLa, `CN(CCOc1ccc(O)cc1)c1ccccc1` gave an IC50 of 18 µM.

The compound `CCN(CCOc1ccc(O)cc1)c1ccccc1` returned an IC50 in the data set with HeLa of 23 µM.

Turning to `CC(C)N(CCOc1ccc(O)cc1)c1ccccc1`, the IC50 in the data set on HeLa worked out at 53 µM.

`CCN(CCCOc1ccc(O)cc1)c1ccccc1` registered an IC50 in the data set on HeLa of 14 µM.

Compound `CN(CCCCOc1ccc(O)cc1)c1ccccc1` yielded an IC50 in the data set with HeLa of 12 µM.

`CN(CCCCCOc1ccc(O)cc1)c1ccccc1` showed an IC50 in the data set on HeLa of 13 µM.

In turn, `CN(CCOc1ccc(O)cc1)Cc1ccccc1` had an IC50 in the data set on HeLa of 33 µM.

Consider `CN(C(=O)COc1ccc(O)cc1)c1ccccc1`, for which, in the data set on HeLa, the IC50 was above 125 µM.

`CN(CCCOc1ccccc1)c1ccccc1`: in the data set with HeLa, the IC50 was above 125 µM.

In the data set with HeLa, `CCOc1ccc(O)cc1` [1-hydroxy-4-ethoxybenzene] had an IC50 above 125 µM.

`O=C(O)CCCc1ccc(N(CCCl)CCCl)cc1` [CHLORAMBUCIL]: the 50% inhibitory concentration (IC50) in data set [1] is 8.7 µM; in data set [2], 11 µM. Further, the selectivity ratio in data set [3] stood at 1.3.

On to `Nc1ccn([C@@H]2O[C@H](CO)[C@@H](O)[C@@H]2O)c(=O)n1` [CYTARABINE], for which the IC50 in data set [1] came to 0.92 µM; in data set [2], 0.59 µM. The selectivity ratio in data set [3] came to 0.6.

Turning to `COc1cccc2c1C(=O)c1c(O)c3c(c(O)c1C2=O)C[C@@](O)(C(=O)CO)C[C@@H]3O[C@H]1C[C@H](N)[C@H](O)[C@H](C)O1` [DOXORUBICIN], the IC50 is 0.086 µM in data set [1] and 0.076 µM in data set [2].
